The inhibition is the relative decrease from the control value, in per cent. By IC50 is commonly meant the concentration that inhibits the measured activity by half.

Consider ten compounds from ChEMBL document CHEMBL2401732, “Evaluation of adenine as scaffold for the development of novel P2X3 receptor antagonists” (Eur J Med Chem, 2013).

In assay [1] the target is T1, P2X purinoceptor 3 (Rattus norvegicus) (UniProt P49654).
T1 sequence (whole entry): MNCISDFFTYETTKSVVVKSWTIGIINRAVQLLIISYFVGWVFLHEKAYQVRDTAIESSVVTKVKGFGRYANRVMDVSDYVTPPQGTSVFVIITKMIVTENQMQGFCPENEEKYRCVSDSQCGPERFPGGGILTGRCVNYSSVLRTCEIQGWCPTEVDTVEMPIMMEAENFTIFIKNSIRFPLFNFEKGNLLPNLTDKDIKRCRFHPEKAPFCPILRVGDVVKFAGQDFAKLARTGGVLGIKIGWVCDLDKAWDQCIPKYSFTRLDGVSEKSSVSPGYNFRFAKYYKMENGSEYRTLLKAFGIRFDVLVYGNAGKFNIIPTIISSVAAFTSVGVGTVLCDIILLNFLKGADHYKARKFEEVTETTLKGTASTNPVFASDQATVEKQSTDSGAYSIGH
Kind of assay: Antagonist activity at rat recombinant P2X3 receptor expressed in HEK293T cells assessed as desensitization of alpha,beta-methyleneATP-induced current at 0.3 uM after 20 secs by patch clamp technique. The note with it: HEK-293T. It is filed as cell-based. The method in brief:
(§1)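 HEK 293T cells transiently co-transfected by calcium phosphate with pEGFP and pcDNA3-P2X3 (rat or human, 1:1), used 24 or 48 h later. GFP-positive cells whole-cell clamped at -60 mV, room temperature, CsCl pipette solution, HEPES-buffered bath pH 7.4. Control response averaged over ≥3 pulses of 100 μM α,β-meATP (2 s, 5 min apart). Compound applied 20 s before agonist. Screening at 100 μM, then 100–0.3 μM. Peak % inhibition computed; Hill fits of dose–inhibition data, n = 6–14 cells.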
On the technique in general: The patch-clamp technique gives a direct electrical read-out from membranes.

Assay [2] concerns the target T1, P2X purinoceptor 3 (Rattus norvegicus). Put plainly: Antagonist activity at rat recombinant P2X3 receptor expressed in HEK293T cells assessed as desensitization of alpha,beta-methyleneATP-induced current at 10 uM after 20 secs by patch clamp technique. Format: cell-based. Conditions: HEK-293T. The method, boiled down: as §1
The target is the same in assay [3]. Put plainly: Antagonist activity at rat recombinant P2X3 receptor expressed in HEK293T cells assessed as desensitization of alpha,beta-methyleneATP-induced current at 100 uM after 20 secs by patch clamp technique. Conditions: HEK-293T. It is filed as cell-based. The method in brief: as §1
Assay [4] has the same target. Put plainly: Antagonist activity at rat recombinant P2X3 receptor expressed in HEK293T cells assessed as desensitization of alpha,beta-methyleneATP-induced current at 1 uM after 20 secs by patch clamp technique. Format: cell-based. Conditions: HEK-293T. The method, boiled down:
as §1

In the next assay the target is T2, P2X purinoceptor 3 (Rattus norvegicus, UniProt P49654).
T2 sequence (P49654 whole entry): T1 sequence (whole entry)
Kind of assay: Antagonist activity at rat recombinant P2X3 receptor expressed in HEK293T cells assessed as desensitization of alpha,beta-methyleneATP-induced current after 20 secs by patch clamp technique. It is filed as cell-based, HEK-293T. The method, boiled down:
as §1

Assay [5] addresses T1, P2X purinoceptor 3 (Rattus norvegicus). Kind of assay: Antagonist activity at rat recombinant P2X3 receptor expressed in HEK293T cells assessed as desensitization of alpha,beta-methyleneATP-induced current at 100 uM after 6 mins of compound wash out by patch clamp technique. Format: cell-based. Conditions: HEK-293T. The method in brief: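 Rat P2X3 in transfected HEK 293T cells, whole-cell clamp at -60 mV. After 20 s compound application and a 2 s pulse of 100 μM α,β-meATP, the cell was washed for 6 min. Recovery was assessed as the peak current to a repeat agonist pulse, compared with the control peak.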

The target is the same in assay [6]. Kind of assay: Antagonist activity at rat recombinant P2X3 receptor expressed in HEK293T cells assessed as desensitization of alpha,beta-methyleneATP-induced current at 100 uM after 20 secs by patch clamp technique relative to control. It is filed as cell-based. Conditions: HEK-293T. More on the design: scale not given: the % may be the effect or the level left. The method, boiled down:
as §1

The target of assay [7] is T3, P2X purinoceptor 3 (Homo sapiens) (UniProt P56373).
T3 sequence (whole entry): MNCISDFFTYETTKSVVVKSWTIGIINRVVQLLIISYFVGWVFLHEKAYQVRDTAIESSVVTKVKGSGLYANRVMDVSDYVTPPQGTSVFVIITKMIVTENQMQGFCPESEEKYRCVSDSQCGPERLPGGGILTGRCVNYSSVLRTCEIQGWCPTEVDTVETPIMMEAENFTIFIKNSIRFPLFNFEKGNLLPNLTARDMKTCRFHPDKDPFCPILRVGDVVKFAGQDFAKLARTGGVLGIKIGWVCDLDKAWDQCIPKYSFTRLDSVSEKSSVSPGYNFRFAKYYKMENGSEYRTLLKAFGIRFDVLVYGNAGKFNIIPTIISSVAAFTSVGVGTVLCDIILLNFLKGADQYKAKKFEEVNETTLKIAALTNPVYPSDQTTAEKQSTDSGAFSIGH
Put plainly: Antagonist activity at human recombinant P2X3 receptor expressed in HEK293T cells assessed as desensitization of alpha,beta-methyleneATP-induced current at 100 uM after 20 secs by patch clamp technique. It is filed as cell-based. The note with it: HEK-293T, 1 uM, in the assay text read “at 1 uM” for “at 100 uM”. The method in brief:
as §1

Assay [8] deals with T4, P2X purinoceptor 3 (Mus musculus) (UniProt Q3UR32).
T4 sequence (whole entry): T1 sequence (whole entry) with L144R, R202K, A377T
Put plainly: Antagonist activity at P2X3 receptor in C57Bl/6 wild type mouse trigeminal ganglion sensory neurons assessed as desensitization of alpha,beta-methyleneATP-induced current at 1 uM after 20 secs by patch clamp technique. Format: tissue-based. The method in brief: (§2)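 Native P2X3 in trigeminal ganglion neurons from C57Bl/6 mice (P10–14), dissociated with trypsin/collagenase/DNAse at 37 °C for 12 min and cultured 24 h. Small/medium neurons whole-cell voltage clamped at -60 mV, room temperature. Pipette KCl-based with ATP–Mg/GTP–Li, pH 7.2. Compound superfused 20 s, then 2 s pulse of 100 μM α,β-meATP. % inhibition = 100×(1−I2/I1) from peak currents.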

The target in assay [9] is T4, P2X purinoceptor 3 (Mus musculus). Kind of assay: Antagonist activity at P2X3 receptor in C57Bl/6 wild type mouse trigeminal ganglion sensory neurons assessed as desensitization of alpha,beta-methyleneATP-induced current at 100 uM after 20 secs by patch clamp technique. Format: tissue-based. The method, boiled down: as §2

Changes are numbered by the printed parent chain. Active and inactive are the calls of the source. The calls are words filed in the database; no cut-off is given here.

Turning to `COc1cc(C(C)C)c(Cn2cnc3c(NC4CCCC4)nc(N)nc32)cc1I`, the inhibition in assay [1] was 45%; in assay [2] it was 60%; in assay [3], 58%; in assay [4] it was 51%.
In the case of `COc1cc(Cn2cnc3nc(N)nc(N)c32)c(C(C)C)cc1OC`, the inhibition in [3] came to 23%.
For the compound `COc1cc(Cn2cnc3c(N)nc(N)nc32)c(C(C)C)cc1OC`, the inhibition in assay [2] is 36%; in assay [3], 82%; in assay [4], 8%. In addition, on P2X purinoceptor 3, the IC50 turned out to be 18600 nM. Also, the result in assay [5] was inactive.
As to `COc1cc(C(C)C)c(Cn2cnc3c(N)nc(N)nc32)cc1I`, the inhibition in assay [1] amounted to 23%; in assay [2], 78%; in assay [3], 93%; in [4], 35%. In addition, the IC50 on P2X purinoceptor 3 worked out at 2230 nM.
With `CNc1nc(N)nc2c1ncn2Cc1cc(OC)c(OC)cc1C(C)C`, the inhibition in assay [3] was determined as 71%.
With `COc1cc(C(C)C)c(Cn2cnc3nc(N)nc(N)c32)cc1I`, the inhibition in [2] worked out at 43%.
As to `COc1cc(C(C)C)c(Cn2cnc3c(OC)nc(N)nc32)cc1I`, the inhibition in assay [3] stood at 50%.
Still for that read-out and setting: for `COc1cc(Cn2cnc3nc(N)nc(Cl)c32)c(C(C)C)cc1OC` the value was 19%.
On to `COc1cc(Cn2cnc3c(Cl)nc(N)nc32)c(C(C)C)cc1OC`, for which the Activity in [6] was 6%. Also, the inhibition in assay [3] turned out to be 27%.
`CNc1nc(N)nc2c1ncn2Cc1cc(I)c(OC)cc1C(C)C`: the inhibition in assay [1] turned out to be 22%; in assay [2], 76%; in assay [3], 98%; in assay [7] it was 29%; in [8] it was 37%; in assay [4] it was 41%. For the same compound, the 50% inhibitory concentration (IC50) at P2X purinoceptor 3 turned out to be 1740 nM. Moreover, the result in assay [5] was inactive. The inhibition result in assay [9] was “Active”.
